Experimental data from ChEMBL document CHEMBL3774376, “Synthesis, and anticonvulsant activity of new amides derived from 3-methyl- or 3-ethyl-3-methyl-2,5-dioxo-pyrrolidin-1-yl-acetic acids” (Bioorg Med Chem, 2016).
Active and inactive are the calls of the source. The rule behind the calls is not given here.

What was measured:
[1] = test system: Mus musculus; assay: Neurotoxicity in CD1 albino mouse assessed as acute motor impairment at 100 to 300 mg/kg, ip after 0.5 hrs by rotarod test; type: toxicity, organism-based; settings: in vivo
Summary of the method: (§1)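 Male CD-1 mice given 30, 100 or 300 mg/kg ip in 0.5% methylcellulose, tested at 0.5 and 4 h. Motor impairment was scored as failure to keep balance for at least 1 min on a rod rotating at 10 rpm. Minimum dose causing impairment reported.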

[2] = test system: Mus musculus; assay: Neurotoxicity in CD1 albino mouse assessed as acute motor impairment at 300 mg/kg, ip after 4 hrs by rotarod test; type: toxicity, organism-based; settings: in vivo; summary of the method: as §1
[3] = test system: Mus musculus; assay: Anticonvulsant activity in CD1 mouse assessed as protection against 32 mA-current- for 3 secs induced seizure at 100 mg/kg, ip after 0.25 hrs by 6Hz psychomotor seizure test; type: functional
Summary of the method: (§2)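 Male CD-1 mice given 100 mg/kg ip in 0.5% methylcellulose, four per time point. Corneal stimulation at 32 mA, 0.2 ms monopolar rectangular pulses at 6 Hz for 3 s, from a constant-current device. A mouse was protected if it resumed normal exploratory behavior within 10 s. Reported as number protected over number tested.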

[4] = test system: Mus musculus; assay: Anticonvulsant activity in CD1 mouse assessed as protection against 32 mA-current- for 3 secs induced seizure at 100 mg/kg, ip after 0.5 hrs by 6Hz psychomotor seizure test; type: functional; summary of the method: as §2
[5] = test system: Mus musculus; assay: Anticonvulsant activity in CD1 mouse assessed as protection against 32 mA-current- for 3 secs induced seizure at 100 mg/kg, ip after 2 hrs by 6Hz psychomotor seizure test; type: functional, organism-based; summary of the method: as §2
[6] = test system: Mus musculus; assay: Anticonvulsant activity in ip dosed CD1 albino mouse assessed as time to peak effect; type: functional
Summary of the method: (§3)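 Quantitation in male CD-1 mice dosed ip at the previously estimated time of peak effect. Seizures were induced by MES or by sc pentylenetetrazole 85 mg/kg; rotarod at 10 rpm assessed motor impairment. Groups of six, at least three doses giving 10-90% effect.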

[7] = test system: Mus musculus; assay: Anticonvulsant activity in ip dosed CD1 albino mouse assessed as protection against subcutaneous pentylenetetrazole-induced seizures; type: functional; summary of the method: as §3
[8] = Neurotoxicity in ip dosed CD1 albino mouse assessed as acute motor impairment by rotarod test; type: toxicity, organism-based; settings: in vivo; summary of the method: as §3
[9] = species: Mus musculus; assay: Protection index, ratio of TD50 for CD1 albino mouse to ED50 for protection against maximal electroshock-induced seizures in CD1 albino mouse; summary of the method: as §3
[10] = test system: Mus musculus; assay: Protection index, ratio of TD50 for CD1 albino mouse to ED50 for protection against subcutaneous pentylenetetrazole-induced seizures in CD1 albino mouse; summary of the method: as §3
[11] = test system: Mus musculus; assay: Antinociceptive activity in CD1 albino mouse assessed as reduction of formalin-induced licking response in neurogenic phase at 69.05 mg/kg, ip preincubated for 30 mins measured after 5 mins; type: functional, organism-based
[12] = test system: Mus musculus; assay: Antinociceptive activity in CD1 albino mouse assessed as reduction of formalin-induced licking response in inflammatory phase at 69.05 mg/kg, ip preincubated for 30 mins measured after 15 to 20 mins; type: functional; parameters: scale not given: the % may be the effect or the level left
[13] = test system: Mus musculus; assay: Antinociceptive activity in CD1 albino mouse assessed as reduction of formalin-induced licking response in neurogenic phase at 69.05 mg/kg, ip preincubated for 30 mins measured after 25 to 30 mins; type: functional; parameters: scale not given: the % may be the effect or the level left
[14] = test system: Mus musculus; assay: Local anesthetic activity in CD1 albino mouse assessed prolongation of time reaction at 2 % concentration after 20 secs by tail immersion test relative to vehicle control; type: functional
Summary of the method: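 Compound at 1 or 2% in 0.5% methylcellulose, injected sc (0.2 ml) about 1 cm from the tail root of male CD-1 mice. After 15 min, the distal 3 cm of the tail was immersed in 50 ± 0.5 °C water and withdrawal time measured, cut off at 20 s. n=8; mean ± SEM; % prolongation relative to vehicle.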

[15] = species: Rattus norvegicus; assay: Displacement of [3H]BTX from voltage-sensitive Na+ channel site 2 in rat cerebral cortex synaptoneurosomes at 100 uM after 60 mins by liquid scintillation spectroscopic analysis; type: tissue-based
Summary of the method: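 Cerebral cortex synaptoneurosomes from rat, tested at 100 µM for inhibition of specific [3H]BTX binding to the voltage-sensitive Na+ channel site 2. Reported as % inhibition of control specific binding; run commercially.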

[16] = test system: Mus musculus; assay: Anticonvulsant activity in ip dosed CD1 albino mouse assessed as protection against maximal electroshock-induced seizures; type: functional
[17] = test system: Mus musculus; assay: Anticonvulsant activity in CD1 albino mouse assessed as protection against maximal electroshock-induced seizures at 100 to 300 mg/kg, ip after 0.5 hrs; type: functional; settings: read-out: MED
[18] = test system: Mus musculus; assay: Anticonvulsant activity in CD1 albino mouse assessed as protection against maximal electroshock-induced seizures at 300 mg/kg, ip after 4 hrs; type: functional, organism-based
[19] = test system: Mus musculus; assay: Anticonvulsant activity in CD1 albino mouse assessed as protection against subcutaneous pentylenetetrazole-induced seizures at 100 to 300 mg/kg, ip after 0.5 hrs; type: functional; settings: CD1, 0.5 h, read-out: MED
Summary of the method: (§4)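 Male CD-1 mice (16-26 g), compounds ip in 0.5% methylcellulose/water at 30, 100 or 300 mg/kg, 3-4 per group. At 0.5 or 4 h, pentylenetetrazole 85 mg/kg was injected sc. Protection was absence of clonic convulsions (at least 5 s) over a 30 min observation. Minimum active dose recorded.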

[20] = test system: Mus musculus; assay: Anticonvulsant activity in CD1 albino mouse assessed as protection against subcutaneous pentylenetetrazole-induced seizures at 300 mg/kg, ip after 4 hrs; type: functional, organism-based; summary of the method: as §4
[21] = test system: Mus musculus; assay: Neurotoxicity in CD1 albino mouse assessed as acute motor impairment at 300 mg/kg, ip measured after 0.5 hrs by rotarod test; type: toxicity, organism-based; settings: in vivo; summary of the method: as §1
[22] = test system: Mus musculus; assay: Antinociceptive activity in CD1 albino mouse assessed as reduction of formalin-induced licking response in neurogenic phase at 75.60 mg/kg, ip preincubated for 4 hrs measured after 5 mins; type: functional; parameters: scale not given: the % may be the effect or the level left
[23] = test system: Mus musculus; assay: Antinociceptive activity in CD1 albino mouse assessed as reduction of formalin-induced licking response in inflammatory phase at 75.60 mg/kg, ip preincubated for 4 hrs measured after 15 to 20 mins; type: functional; parameters: scale not given: the % may be the effect or the level left
[24] = test system: Mus musculus; assay: Antinociceptive activity in CD1 albino mouse assessed as reduction of formalin-induced licking response in inflammatory phase at 75.60 mg/kg, ip preincubated for 4 hrs measured after 20 to 25 mins; type: functional; parameters: scale not given: the % may be the effect or the level left
[25] = test system: Mus musculus; assay: Antinociceptive activity in CD1 albino mouse assessed as reduction of formalin-induced licking response in inflammatory phase at 75.60 mg/kg, ip preincubated for 4 hrs measured after 25 to 30 mins; type: functional; parameters: scale not given: the % may be the effect or the level left
[26] = test system: Mus musculus; assay: Anticonvulsant activity in CD1 albino mouse assessed as protection against maximal electroshock-induced seizures at 100 to 300 mg/kg, ip after 4 hrs; type: functional; settings: read-out: MED
[27] = test system: Mus musculus; assay: Anticonvulsant activity in CD1 albino mouse assessed as protection against subcutaneous pentylenetetrazole-induced seizures at 100 to 300 mg/kg, ip after 4 hrs; type: functional; settings: CD1, 4 h, read-out: MED; summary of the method: as §4
[28] = test system: Mus musculus; assay: Antinociceptive activity in CD1 albino mouse assessed as reduction of formalin-induced licking response in neurogenic phase at 87.36 mg/kg, ip preincubated for 1 hr measured after 5 mins; type: functional, organism-based
[29] = test system: Mus musculus; assay: Antinociceptive activity in CD1 albino mouse assessed as reduction of formalin-induced licking response in inflammatory phase at 87.36 mg/kg, ip preincubated for 1 hr measured after 15 to 20 mins; type: functional; parameters: scale not given: the % may be the effect or the level left
[30] = test system: Mus musculus; assay: Antinociceptive activity in CD1 albino mouse assessed as reduction of formalin-induced licking response in inflammatory phase at 87.36 mg/kg, ip preincubated for 1 hr measured after 25 to 30 mins; type: functional; parameters: scale not given: the % may be the effect or the level left
[31] = test system: Mus musculus; assay: Anticonvulsant activity in CD1 mouse assessed as protection against 32 mA-current- for 3 secs induced seizure at 100 mg/kg, ip after 1 hrs by 6Hz psychomotor seizure test; type: functional; summary of the method: as §2
[32] = test system: Mus musculus; assay: Anticonvulsant activity in CD1 albino mouse assessed as protection against subcutaneous pentylenetetrazole-induced seizures at 300 mg/kg, ip after 0.5 hrs; type: functional, organism-based; summary of the method: as §4

Row | inhibition [15] [%] | SMILES | Activity [2] | Activity [4] [%] | Time [6] [h] | ED50 [7] [mg/kg] | TD50 [8] [mg/kg] | Ratio TD50/ED50 [9] | Ratio TD50/ED50 [10] | Activity [14] [%] | ED50 [16] [mg/kg] | minimal effective dose [17] [mg/kg] | minimal effective dose [19] [mg/kg] | Activity [20] | Activity [21] | minimal effective dose [26] [mg/kg] | further results
1 | 32.5 | CCC1(C)CC(=O)N(CC(=O)N2CCN(c3ccc(F)cc3)CC2)C1=O (stereo not given) | Non-toxic | 75 | 0.5 | 130 | 191 | 2.76 | 1.47 | 61 | 69 | 100 | 100 | inactive |  |  | MTC [1]: 300 mg/kg; Activity [3]: 75%; Activity [5]: inactive; Activity [11]: inactive; Activity [12]: 93%; Activity [13]: 92%; Activity [18]: inactive
2 | 33.4 | CC1CC(=O)N(CC(=O)N2CCN(c3ccc(Cl)c(Cl)c3)CC2)C1=O (stereo not given) | Non-toxic |  | 1 | 54.1 | 263 | 3.48 | 4.86 | 14 | 75.6 | 300 | 100 |  | Non-toxic | 100 | Activity [22]: 61%; Activity [23]: 100%; Activity [24]: 95%; Activity [25]: 95%; minimal effective dose [27]: 100 mg/kg
3 | 36.6 | CC1CC(=O)N(CC(=O)N2CCN(c3ccc(F)cc3)CC2)C1=O (stereo not given) | Non-toxic | 75 | 1 |  | > 300 | >3.43 |  | 12 | 87.4 | 300 |  | inactive | Non-toxic | 100 | Activity [28]: inactive; Activity [29]: 95%; Activity [30]: 98%; Activity [31]: 75%; Activity [32]: inactive
